These results are taken from ChEMBL document CHEMBL3774372, “Design, physico-chemical properties and biological evaluation of some new N-[(phenoxy)alkyl]- and N-{2-[2-(phenoxy)ethoxy]ethyl}aminoalkanols as anticonvulsant agents” (Bioorg Med Chem, 2016).

Series [1] deals with Rattus norvegicus. Put plainly: Neurotoxicity in rat at 30 mg/kg, ip after […] by rotarod test. It is filed as toxicity, organism-based. To be noted: in vivo. For orientation: Falling from the rotarod earlier than controls is read as motor impairment.
In series [2] the test system is Rattus norvegicus. The series can be described thus: Neurotoxicity in rat at 30 mg/kg, ip after 0.5 hrs by rotarod test. The following applies: in vivo. It is filed as toxicity, organism-based.
The test system of series [3] is Rattus norvegicus. Put plainly: Neurotoxicity in rat at 30 mg/kg, ip after 1 hr by rotarod test. It is filed as toxicity, organism-based. The following applies: in vivo.
In series [4] the test system is Rattus norvegicus. The series can be described thus: Neurotoxicity in rat at 30 mg/kg, ip after 2 hrs by rotarod test. It is filed as toxicity, organism-based. To be noted: in vivo.
The test system of series [5] is Rattus norvegicus. Put plainly: Neurotoxicity in rat at 30 mg/kg, ip after 4 hrs by rotarod test. The following applies: in vivo. It is filed as toxicity, organism-based.
Series [6] has as its system Rattus norvegicus. Put plainly: Neurotoxicity in rat at 30 mg/kg, po after […] by rotarod test. It is filed as toxicity, organism-based. To be noted: in vivo.
For series [7], the system named is Rattus norvegicus. The series can be described thus: Neurotoxicity in rat at 30 mg/kg, po after 0.5 hrs by rotarod test. It is filed as toxicity, organism-based. To be noted: in vivo.
Series [8] has as its system Rattus norvegicus. The series can be described thus: Neurotoxicity in rat at 30 mg/kg, po after 1 hr by rotarod test. It is filed as toxicity, organism-based. The following applies: in vivo.
Series [9] concerns Rattus norvegicus. Put plainly: Neurotoxicity in rat at 30 mg/kg, po after 2 hrs by rotarod test. It is filed as toxicity, organism-based. To be noted: in vivo.
Series [10] deals with Rattus norvegicus. Put plainly: Neurotoxicity in rat at 30 mg/kg, po after 4 hrs by rotarod test. It is filed as toxicity, organism-based. To be noted: in vivo.
The subject of series [11] is Mus musculus. The series can be described thus: Neurotoxicity in mouse at 20 mg/kg, ip after […] by rotarod test. It is filed as toxicity, organism-based. To be noted: in vivo.
The test system of series [12] is Mus musculus. The series can be described thus: Neurotoxicity in mouse at 40 mg/kg, ip after 4 hrs by rotarod test. It is filed as toxicity, organism-based. To be noted: in vivo.
The test system of series [13] is Mus musculus. The series can be described thus: Neurotoxicity in mouse at 40 mg/kg, ip after 2 hrs by rotarod test. It is filed as toxicity, organism-based. The following applies: in vivo.
For series [14], the system named is Mus musculus. The series can be described thus: Neurotoxicity in mouse at 40 mg/kg, ip after […] by rotarod test. It is filed as toxicity, organism-based. The following applies: in vivo.
In series [15] the test system is Mus musculus. The series can be described thus: Neurotoxicity in mouse at 40 mg/kg, ip after 1 hr by rotarod test. The following applies: in vivo. It is filed as toxicity, organism-based.
Series [16] relates to Mus musculus. Put plainly: Neurotoxicity in mouse at 20 mg/kg, ip after 0.5 hrs by rotarod test. The following applies: in vivo. It is filed as toxicity, organism-based.
For series [17], the system named is Mus musculus. The series can be described thus: Neurotoxicity in mouse at 20 mg/kg, ip after 1 hr by rotarod test. It is filed as toxicity, organism-based. To be noted: in vivo.
In series [18] the test system is Mus musculus. The series can be described thus: Neurotoxicity in mouse at 20 mg/kg, ip after 2 hrs by rotarod test. It is filed as toxicity, organism-based. To be noted: in vivo.
For series [19], the system named is Mus musculus. Put plainly: Neurotoxicity in mouse at 20 mg/kg, ip after 4 hrs by rotarod test. It is filed as toxicity, organism-based. The following applies: in vivo.
Series [20] relates to Mus musculus. The series can be described thus: Neurotoxicity in mouse at 30 mg/kg, ip after 4 hrs by rotarod test. To be noted: in vivo. It is filed as toxicity, organism-based. The procedure, abridged:
(§1)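 Mice were dosed ip with compound suspended in 0.5% methylcellulose. Rotarod: a 1 in. knurled rod turning at 6 rpm. Neurotoxicity was scored as failure to stay on the rod for at least 1 min in each of three trials. Results are given as the number of animals affected out of the number tested.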

Series [21] has as its system Mus musculus. The series can be described thus: Neurotoxicity in mouse at 100 mg/kg, ip after 0.5 hrs by rotarod test. It is filed as toxicity, organism-based. To be noted: in vivo. In short, it runs like this: as §1
Series [22] relates to Mus musculus. The series can be described thus: Neurotoxicity in mouse at 300 mg/kg, ip after 0.5 hrs by rotarod test. It is filed as toxicity, organism-based. To be noted: in vivo. In short, it runs like this:
as §1

Series [23] deals with Mus musculus. Put plainly: Anticonvulsant activity in ip dosed mouse assessed as protection against maximal electric shock-induced seizures measured after […]. It is filed as functional.
In series [24] the test system is Mus musculus. Put plainly: Anticonvulsant activity in ip dosed mouse assessed as protection against subcutaneous pentylenetetrazol-induced seizures measured after […]. It is filed as functional.
Series [25] can be described thus: Neurotoxicity in ip dosed mouse after […] by rotarod test. It is filed as toxicity, organism-based. To be noted: in vivo.
For series [26], the system named is Rattus norvegicus. The series can be described thus: Toxicity in pilocarpine-induced status epilepticus Sprague-Dawley rat assessed as death at 100 mg/kg, ip after […]. The following applies: in vivo. It is filed as organism-based.
Series [27] concerns Vibrio harveyi. The series can be described thus: Mutagenicity in Vibrio harveyi BB7 assessed as number of colonies after 48 hrs (reference value: 13 to 14 no_unit). It is filed as ADME, organism-based. To be noted: in vivo. The procedure, abridged: (§2)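 Vibrio harveyi mutagenicity test: test compound was added to exponentially growing cultures (A600 = 0.1, 30 °C) and grown to OD600 0.3–0.4. Then 5 × 10^6 cells were plated on BOSS agar with neomycin (final 100 µg/mL) and incubated 48 h at 30 °C. Neomycin-resistant colonies were counted. Triplicate; controls were water, DMSO and NQNO 40 ng/mL.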

The subject of series [28] is Vibrio harveyi. The series can be described thus: Mutagenicity in Vibrio harveyi BB7X assessed as number of colonies after 48 hrs (reference value: 15 to 16 no_unit). It is filed as ADME, organism-based. The following applies: in vivo. The procedure, abridged: as §2
Series [29] relates to Vibrio harveyi. The series can be described thus: Mutagenicity in Vibrio harveyi BB7M assessed as number of colonies after 48 hrs (reference value: 13 to 14 no_unit). It is filed as ADME, organism-based. To be noted: in vivo. The procedure, abridged: as §2
Series [30] has as its system Vibrio harveyi. Put plainly: Mutagenicity in Vibrio harveyi BB7XM assessed as number of colonies after 48 hrs (reference value: 14 no_unit). It is filed as ADME, organism-based. The following applies: in vivo. In short, it runs like this: as §2
The subject of series [31] is Vibrio harveyi. The series can be described thus: Antimutagenic activity against Vibrio harveyi BB7 assessed as inhibition of NQNO-induced mutagenicity after 48 hrs. It is filed as functional. In short, it runs like this: (§3)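 V. harveyi cultures grown exponentially to A600 0.1 at 30 °C, exposed to test compound for 15 min, then to NQNO, and grown on to A600 0.3–0.4. 5 × 10⁶ cells plated on BOSS agar with neomycin (100, final). Neomycin-resistant colonies counted after 48 h at 30 °C. Result given as % inhibition of NQNO mutagenicity; three independent repeats.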

In series [32] the test system is Vibrio harveyi. The series can be described thus: Antimutagenic activity against Vibrio harveyi BB7M assessed as inhibition of NQNO-induced mutagenicity after 48 hrs. It is filed as functional. The procedure, abridged: as §3
The test system of series [33] is Vibrio harveyi. Put plainly: Antimutagenic activity against Vibrio harveyi BB7XM assessed as inhibition of NQNO-induced mutagenicity after 48 hrs. It is filed as functional. The procedure, abridged: as §3
A short description of series [34]: Retention time of the compound in mouse liver microsomes at 20 uM preincubated for 15 mins followed by addition of NADPH-regenerating system measured after 5 to 90 mins by […] analysis. It is filed as ADME. In short, it runs like this: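 Mouse liver microsomes (0.4 mg/mL) with test compound (20 µM) in 100 mM potassium phosphate, pH 7.4, were preincubated 15 min at 37 °C. An NADPH-regenerating system was then added and incubation ran 5–90 min at 37 °C. Levallorphan (20 µM) served as internal standard, and reactions were quenched with perchloric acid. The supernatant was analysed by UPLC/MS. Duplicate incubations.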

Series [35] in a line: in vitro. The following applies: mouse, liver microsomes. A general note: Liver microsomes are vesicles of endoplasmic reticulum, rich in cytochrome P450 enzymes.
A short description of series [36]: in vitro. To be noted: mouse, liver microsomes. The source holds these as a separate data set.
Series [37] has as its system Mus musculus. The series can be described thus: Anticonvulsant activity in ip dosed mouse assessed as protection against maximal electric shock-induced seizures. It is filed as functional, organism-based. The procedure, abridged:
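Compound suspended in 0.5% methylcellulose and given ip to mice; screening doses 30, 100 and 300 mg/kg, read at 0.25–4 h. Protection was defined as abolition of hindlimb tonic extension.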

A short description of series [38]: Neurotoxicity in ip dosed mouse by rotarod test. It is filed as toxicity, organism-based. To be noted: in vivo.

Each structure is given as a SMILES string.

As a reminder, the ED50 is the dose that gives a 50% effect, or the effect in half of the subjects. What is called TD50 is the dose at which the toxic effect under study appears in half of the subjects. Low values mean greater toxicity, high ones lower toxicity. The half-life is how long it takes for the measured level to halve. The term microsomal CLint denotes a measure of how fast metabolising enzymes remove a compound, apart from limits set by blood flow. A low value points to greater metabolic stability. Regarding `Cc1cccc(C)c1OCCOCCN[C@@H](C)CO`, the Activity result in the series with Rattus norvegicus [1], in the series on Rattus norvegicus [2], in the series with Rattus norvegicus [3], with Rattus norvegicus [4], with Rattus norvegicus [5] and in the series with Rattus norvegicus [6] was “Non-toxic” in each case. Besides, the Activity entry with Rattus norvegicus [7], in the series on Rattus norvegicus [8], in the series with Rattus norvegicus [9], in the series on Rattus norvegicus [10], with Mus musculus [11] and with Mus musculus [12] was “Non-toxic” in each case. Further, the Activity entry in the series on Mus musculus [13] is on record as “Non-toxic”; in the series on Mus musculus [14], “Toxic”; with Mus musculus [15], “Non-toxic”; in the series on Mus musculus [16], “Non-toxic”; in the series on Mus musculus [17], “Non-toxic”; with Mus musculus [18], “Non-toxic”. In addition, the Activity entry with Mus musculus [19] is “Non-toxic”; with Mus musculus [20], “Non-toxic”; in the series on Mus musculus [21], “Toxic”; in the series on Mus musculus [22] it was “Toxic”; with Rattus norvegicus [26], “Non-toxic”; in the series with Vibrio harveyi [27], 15. Also, the values for the Activity with Vibrio harveyi [28], with Vibrio harveyi [29] and with Vibrio harveyi [30] were 22, 26 and 18, respectively. Moreover, the median effective dose (ED50) with Mus musculus [23] is 11.3 mg/kg; in the series on Mus musculus [24] it was more than 43 mg/kg. In series [25], the TD50 at […] was determined as 39.2 mg/kg. Besides, the “inhibition (INH)” value with Vibrio harveyi [31] turned out to be 70%; in the series on Vibrio harveyi [32], 69%; in the series with Vibrio harveyi [33] it was 5%. The Retention_time in series [34] was found to be 3.8 min. This molecule also had a half-life at 20 µM in the series “in vitro [35]” of 37 min. The microsomal CLint at 20 µM in the series “in vitro [36]” came out at 47 µL/min/mg.
`Cc1cccc(C)c1OCCN[C@H](C)CO`: the EC50 in the series on Mus musculus [37] amounted to 5.34 mg/kg. The TD50 in series [38] came out at 29.5 mg/kg. Also, the ED50 in the series on Mus musculus [23] was 5.34 mg/kg; in the series on Mus musculus [24] it was more than 50 mg/kg. Besides, the TD50 at […] in series [25] was 29.5 mg/kg.
